Source: ChEMBL document CHEMBL4689842, “EUbOPEN Chemogenomics Library wave 1” (2021)
“And” between values parts separate entries of the source, which are not always exact repeats. Equal entries are not always repeated.

Tested on: HEK-293T
Assay: Multiplex assay against HEK293T;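 on Population Tubulin-Different-Phenotype (%): share of the cells with healthy nuclei that show this phenotype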
Assay type: toxicity, cell-based
Conditions: human
Outline: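 Live cells were stained at seeding with Hoechst33342, BioTracker Green Microtubule Cytoskeleton Dye, MitoTracker Red and Annexin V Alexa Fluor 680. Following compound addition, they were imaged on a CQ1 microscope at 37°C and 5% CO2 and gated by CellPathfinder machine learning into Hoechst high-intensity objects or normal cells, with normal cells split into healthy, pyknosed or fragmented nuclei and pyknosed cells into mitotic or apoptotic. Tubulin, mitochondrial-mass and membrane-permeability phenotypes are per cents of healthy-nucleus cells.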

[1] = 12 h, 1 µM, compound concentration 1 uM, replicate 1
[2] = 12 h, 1 µM, compound concentration 1 uM, replicate 2
[3] = 12 h, 10 µM, compound concentration 10 uM, replicate 1
[4] = 12 h, 10 µM, compound concentration 10 uM, replicate 2
[5] = 24 h, 1 µM, compound concentration 1 uM, replicate 1
[6] = 24 h, 1 µM, compound concentration 1 uM, replicate 2
[7] = 24 h, 10 µM, compound concentration 10 uM, replicate 1
[8] = 24 h, 10 µM, compound concentration 10 uM, replicate 2
[9] = 48 h, 10 µM, compound concentration 10 uM, replicate 1
[10] = 48 h, 10 µM, compound concentration 10 uM, replicate 2

## COCC(=O)NC/C=C/c1ccc2ncnc(Nc3ccc(Oc4ccc(C)nc4)c(C)c3)c2c1 [CP-724714]
[1]
  Population Apoptotic (%): 22% and 23%
  Population Fragmented Nuclei (%): 14% and 11%
  Population Healthy Nuclei (%): 39% and 69%
  Population Hoechst High Intensity Objects (%): 16% and 10%
  Population Mitotic Cells (%): 77% and 76%
  Population Normal (%): 83% and 89%
  Population Pyknosed Nuclei (%): 46% and 18%
  Total Cell Count: 617 and 674
[2]
  Population Apoptotic (%): 16% and 8%
  Population Healthy Nuclei (%): 70% and 89%
  Population Hoechst High Intensity Objects (%): 3% and 2%
  Population Mitotic Cells (%): 83% and 91%
  Population Normal (%): 96% and 97%
  Total Cell Count: 843 and 1632
[3]
  Population Apoptotic (%): 66%
  Population Fragmented Nuclei (%): 19%
  Population Healthy Nuclei (%): 18%
  Population Hoechst High Intensity Objects (%): 19%
  Population Membrane Permeable-Phenotype (%): 2%
  Population Mitochondria Different-Phenotype (%): 100%
  Population Mitotic Cells (%): 33%
  Population Normal (%): 80%
  Population Pyknosed Nuclei (%): 62%
  Population Tubulin-Different-Phenotype (%): 100%
  Total Cell Count: 329
[4]
  Population Apoptotic (%): 48%
  Population Fragmented Nuclei (%): 12%
  Population Healthy Nuclei (%): 12%
  Population Hoechst High Intensity Objects (%): 6%
  Population Membrane Permeable-Phenotype (%): 11%
  Population Mitochondria Different-Phenotype (%): 96%
  Population Mitotic Cells (%): 51%
  Population Normal (%): 93%
  Population Pyknosed Nuclei (%): 75%
  Population Tubulin-Different-Phenotype (%): 92%
  Total Cell Count: 230
[5]
  Population Apoptotic (%): 31% and 18%
  Population Fragmented Nuclei (%): 13% and 9%
  Population Healthy Nuclei (%): 54% and 81%
  Population Hoechst High Intensity Objects (%): 12% and 6%
  Population Membrane Permeable-Phenotype (%): 19%
  Population Mitotic Cells (%): 68% and 81%
  Population Normal (%): 87% and 93%
  Total Cell Count: 614 and 832
[6]
  Population Apoptotic (%): 14% and 5%
  Population Healthy Nuclei (%): 65% and 76%
  Population Hoechst High Intensity Objects (%): 4% and 2%
  Population Membrane Permeable-Phenotype (%): 10% and 9%
  Population Mitotic Cells (%): 85% and 94%
  Population Normal (%): 95% and 97%
  Total Cell Count: 1006 and 2815
[7]
  Population Apoptotic (%): 71%
  Population Fragmented Nuclei (%): 23%
  Population Healthy Nuclei (%): 17%
  Population Hoechst High Intensity Objects (%): 19%
  Population Membrane Permeable-Phenotype (%): 0%
  Population Mitochondria Different-Phenotype (%): 97%
  Population Mitotic Cells (%): 28%
  Population Normal (%): 80%
  Population Pyknosed Nuclei (%): 58%
  Total Cell Count: 336
[8]
  Population Apoptotic (%): 70%
  Population Fragmented Nuclei (%): 7%
  Population Healthy Nuclei (%): 28%
  Population Hoechst High Intensity Objects (%): 6%
  Population Membrane Permeable-Phenotype (%): 6%
  Population Mitochondria Different-Phenotype (%): 98%
  Population Mitotic Cells (%): 29%
  Population Normal (%): 93%
  Population Pyknosed Nuclei (%): 63%
  Population Tubulin-Different-Phenotype (%): 95%
  Total Cell Count: 245
[9]
  Population Apoptotic (%): 62%
  Population Fragmented Nuclei (%): 26%
  Population Healthy Nuclei (%): 10%
  Population Hoechst High Intensity Objects (%): 22%
  Population Membrane Permeable-Phenotype (%): 7%
  Population Mitochondria Different-Phenotype (%): 82%
  Population Mitotic Cells (%): 37%
  Population Normal (%): 77%
  Population Pyknosed Nuclei (%): 62%
  Population Tubulin-Different-Phenotype (%): 92%
  Total Cell Count: 347
[10]
  Population Apoptotic (%): 66%
  Population Fragmented Nuclei (%): 8%
  Population Healthy Nuclei (%): 51%
  Population Hoechst High Intensity Objects (%): 5%
  Population Mitochondria Different-Phenotype (%): 90%
  Population Mitotic Cells (%): 33%
  Population Normal (%): 94%
  Population Pyknosed Nuclei (%): 39%
  Population Tubulin-Different-Phenotype (%): 96%
  Total Cell Count: 291

## C=CCn1c(=O)c2cnc(Nc3ccc(N4CCN(C)CC4)cc3)nc2n1-c1cccc(C(C)(C)O)n1 [ADAVOSERTIB]
[1]
  Population Apoptotic (%): 16%
  Population Fragmented Nuclei (%): 23%
  Population Healthy Nuclei (%): 36%
  Population Hoechst High Intensity Objects (%): 14%
  Population Membrane Permeable-Phenotype (%): 4%
  Population Mitochondria Different-Phenotype (%): 3%
  Population Mitotic Cells (%): 83%
  Population Normal (%): 85%
  Population Pyknosed Nuclei (%): 39%
  Population Tubulin-Different-Phenotype (%): 2%
  Total Cell Count: 606
[2]
  Population Apoptotic (%): 13%
  Population Fragmented Nuclei (%): 7%
  Population Healthy Nuclei (%): 62%
  Population Hoechst High Intensity Objects (%): 3%
  Population Membrane Permeable-Phenotype (%): 3%
  Population Mitochondria Different-Phenotype (%): 16%
  Population Mitotic Cells (%): 86%
  Population Normal (%): 96%
  Population Pyknosed Nuclei (%): 30%
  Population Tubulin-Different-Phenotype (%): 15%
  Total Cell Count: 1183
[3]
  Population Apoptotic (%): 12%
  Population Fragmented Nuclei (%): 20%
  Population Healthy Nuclei (%): 22%
  Population Hoechst High Intensity Objects (%): 17%
  Population Membrane Permeable-Phenotype (%): 16%
  Population Mitochondria Different-Phenotype (%): 16%
  Population Mitotic Cells (%): 87%
  Population Normal (%): 82%
  Population Pyknosed Nuclei (%): 56%
  Population Tubulin-Different-Phenotype (%): 47%
  Total Cell Count: 637
[4]
  Population Apoptotic (%): 9%
  Population Fragmented Nuclei (%): 15%
  Population Healthy Nuclei (%): 27%
  Population Hoechst High Intensity Objects (%): 2%
  Population Membrane Permeable-Phenotype (%): 4%
  Population Mitochondria Different-Phenotype (%): 32%
  Population Mitotic Cells (%): 90%
  Population Normal (%): 97%
  Population Tubulin-Different-Phenotype (%): 70%
  Total Cell Count: 1182
[5]
  Population Apoptotic (%): 17%
  Population Fragmented Nuclei (%): 22%
  Population Healthy Nuclei (%): 46%
  Population Hoechst High Intensity Objects (%): 9%
  Population Membrane Permeable-Phenotype (%): 6%
  Population Mitochondria Different-Phenotype (%): 5%
  Population Mitotic Cells (%): 82%
  Population Normal (%): 90%
  Population Pyknosed Nuclei (%): 30%
  Population Tubulin-Different-Phenotype (%): 6%
  Total Cell Count: 590
[6]
  Population Apoptotic (%): 16%
  Population Fragmented Nuclei (%): 7%
  Population Healthy Nuclei (%): 58%
  Population Hoechst High Intensity Objects (%): 4%
  Population Membrane Permeable-Phenotype (%): 5%
  Population Mitochondria Different-Phenotype (%): 14%
  Population Mitotic Cells (%): 83%
  Population Normal (%): 95%
  Population Pyknosed Nuclei (%): 33%
  Population Tubulin-Different-Phenotype (%): 32%
  Total Cell Count: 1164
[7]
  Population Apoptotic (%): 21%
  Population Fragmented Nuclei (%): 27%
  Population Healthy Nuclei (%): 26%
  Population Hoechst High Intensity Objects (%): 18%
  Population Membrane Permeable-Phenotype (%): 12%
  Population Mitochondria Different-Phenotype (%): 32%
  Population Mitotic Cells (%): 78%
  Population Normal (%): 81%
  Population Pyknosed Nuclei (%): 46%
  Population Tubulin-Different-Phenotype (%): 56%
  Total Cell Count: 609
[8]
  Population Apoptotic (%): 20%
  Population Fragmented Nuclei (%): 15%
  Population Healthy Nuclei (%): 39%
  Population Hoechst High Intensity Objects (%): 3%
  Population Membrane Permeable-Phenotype (%): 3%
  Population Mitochondria Different-Phenotype (%): 53%
  Population Mitotic Cells (%): 79%
  Population Normal (%): 96%
  Population Pyknosed Nuclei (%): 44%
  Population Tubulin-Different-Phenotype (%): 80%
  Total Cell Count: 1042
